# Assay outcomes deposited in PubChem BioAssay by several laboratories.
# FID counter: fluorescent intercalator displacement, NS3 helicase counter-screen | inhibition, % at 7.9 µM | AID 1845 | 0.17% of 290,000 active | DNA fluorescent intercalator displacement, fluorescence; in the data active = inhibition above about 37%;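 note: 0% = vehicle and 100% = reference compound; higher means more ethidium bromide displaced from hairpin DNA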
# IMP-1 inh: inhibitors of Pseudomonas aeruginosa IMP-1 metallo-beta-lactamase; purified IMP-1, nitrocefin hydrolysis, epi-absorbance fluorescence; 0.45% of 290,000 active; inhibition, % at 5.6 µM;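 active = inhibition above the mean plus 3 SD of all compounds in the same screening run, cut at about 4.5% in these data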;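 note: 0% = IMP-1 with DMSO and 100% = DMSO wells lacking enzyme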
#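 System – purified recombinant IMP-1 beta-lactamase · Input – IMP-1 dispensed at 0.2 nM · Timing – 15 min preincubation plus 25 min reaction at 25 °C · Signal – Epi-absorbance fluorescence, 480 nm excitation, 530 nm emission · Measure – percent IMP-1 inhibition derived from blank-referenced optical density · Controls – Enzyme-plus-DMSO low control, enzyme-free DMSO high control · Replication – singlicate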
# VIM-2 inh: inhibitors of Pseudomonas aeruginosa VIM-2 metallo-beta-lactamase. purified VIM-2, nitrocefin hydrolysis, epi-absorbance fluorescence. inhibition, % at 5.6 µM. 0.89% of 290,000 active. AID 1527;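 active = inhibition above the mean of all tested compounds plus 3 SD, cutoff set per screening run, cut at about 7.5% in these data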;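 note: red hydrolysis product quenches plate fluorescence so inhibitors raise well fluorescence; 0% = enzyme with DMSO and 100% = DMSO without enzyme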
# SUMO HTRF inh: inhibitors of human SUMOylation (UBC9); HTRF SUMOylation assay, SAE1/SAE2 + UBC9, in vitro; inhibition, % at 35 µM; 0.36% of 290,000 active; AID 2006; in the data active = inhibition above about 50%, passing the limit was not always enough
# Target sequence (P63279 whole entry, looked up): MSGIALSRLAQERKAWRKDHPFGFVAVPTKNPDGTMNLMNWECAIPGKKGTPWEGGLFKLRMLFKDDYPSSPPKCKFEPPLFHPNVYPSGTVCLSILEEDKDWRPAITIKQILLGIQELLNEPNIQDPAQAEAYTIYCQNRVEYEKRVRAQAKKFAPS
# Mot1-301 SUMO: SUMOylation pathway inhibition by Mot1-301 growth rescue | S. cerevisiae Mot1-301 growth rescue, ATP luminescence, 38.5C; percent above DMSO median, 100 means doubled | growth rescue, % at 18.8 µM | 1% of 320,000 active;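 active = every valid replicate shows activation above 250% relative to neutral control wells; inactive = the rest, any valid replicate at or below 250%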;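 note: OY570 slx delta 5 strain wells were the positive control but not used for scaling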
# NALP1 yeast inh: NALP1 inhibition. S. cerevisiae NALP1/ASC/caspase-1 growth, X-gal OD620, 72 h. inhibition, % at 10 µM. 0.61% of 280,000 active; in the data active = inhibition mostly above about 24%, no sharp cut-off; inactive = mostly below about 32%
# * hit, by the source's call; . = not tested or not shown. The list is not random: actives were taken first. Their share in the collection is about 2.9%.
SMILES,FID counter,IMP-1 inh,VIM-2 inh,SUMO HTRF inh,Mot1-301 SUMO,NALP1 yeast inh
COc1ccc(NC(=O)CC(Cc2ccccc2)C(=O)O)cc1 (stereo not drawn),-5,-2,-3,7,282*,0
CN1C[C@@H]2C[C@@H](C3=Cc4cc(Cl)ccc4OC3)N3CCC[C@@]23C1=O,-8,-1,-3,9,-1,0
CCCCN(C)CCNC(=O)c1cc2c(-c3ccccc3F)nn(C)c2s1,9,-2,11*,24,8,22
Cc1ccnc(NC(=O)CCC(=O)c2cc(C)sc2C)c1,.,.,.,.,2,.
COc1ccc2c(c1OC)C(=O)OC2Nc1nc(-c2ccc(-c3ccccc3)cc2)cs1 (stereo not drawn),-6,1,0,-7,12,58*
COc1cc(OC)cc(C(=O)N2CCN(C(=O)c3cccs3)CC2)c1,-22,-2,-4,6,-1,7
COc1ccc(N2CCN(CC(=O)Nc3cccc(S(=O)(=O)N4CCOCC4)c3)CC2)cc1,-7,-5,-2,-9,-1,20
CCn1c(=O)c2cc(C(=O)N(C)CC(OC)OC)sc2c2ccccc21,-34,-3,7,1,5,4
N=C1/C(=C/c2cccn2Cc2ccc(Cl)cc2)C(=O)N=C2SC=CN12,0,-2,-6,50*,-18,18
CCOC(=O)Cn1cc(Cl)c(=O)c(Cl)c1,-1,-2,-4,15,3,.
CCCc1nc2sc3c(SCC(=O)NCc4ccco4)ncnc3c2c2c1CCC2,-26,15*,1,-25,-17,-9
Cc1ccc2cc3cc(C(=O)N4CC(C)CC(C)C4)oc3nc2c1 (stereo not drawn),-25,-5,-3,4,4,-30
Oc1c(Br)cc(/C=N/n2c(-c3ccccc3)n[nH]c2=S)c(Br)c1O,-19,-4,-3,55*,176,1
O=C(CSc1nnc(-c2ccc(O)cc2)n1Cc1ccco1)c1cccs1,-13,2,0,27,-21,13
Cc1cccc(Cn2c(C(C)(C)C)cc3cccnc32)c1,6,-1,-1,4,-17,48*
COc1ccc(/C=C/C(=O)OCC(=O)Nc2c(C)cccc2C)cc1,-7,0,-1,10,.,1
COc1cccc(NC(=O)CN(C)C(=O)c2ccc3c(c2)S(=O)(=O)N=C2CCCCCN23)c1,.,.,.,.,-2,.
CC1C(=O)Nc2ccccc2N1C(=O)c1ccccc1 (stereo not drawn),-4,-2,1,10,6,12
Cc1ccc(/C=N/n2cc(-c3ccccc3)[nH]c2=S)s1,-13,-4,-4,12,-12,25*
CC1(C)CC(Cc2nc(=S)[nH][nH]2)C(=O)O1 (stereo not drawn),-2,-4,-5,-4,5,10
CCOc1ccc(S(=O)(=O)N2CCN(Cc3ccc4c(c3)OCO4)CC2)cc1C,-19,-1,0,2,328*,20
C/C(=N\NC(=O)CNC(=O)C1COc2ccccc2O1)c1ccco1 (stereo not drawn),-10,-2,-4,4,7,11
CCCc1cc(=O)oc2c3c(c(Cl)cc12)OCN(CCCO)C3,-5,10*,4,26,2,-15
N#C/C(=C(/O)c1ccc([N+](=O)[O-])o1)c1nc2ccccc2[nH]1,0,-2,-1,0,3,.
O=C(COc1ccc([N+](=O)[O-])cc1Cl)NCCc1ccccc1,-13,-4,0,-7,1,73*
SMILES,FID counter,IMP-1 inh,VIM-2 inh,SUMO HTRF inh,Mot1-301 SUMO,NALP1 yeast inh
O=C(CC12CC3CC(CC(C3)C1)C2)N1CCCC1,-10,-5,-4,-7,-8,37*
Cc1cc2[nH]c(=O)c(=O)[nH]c2cc1S(=O)(=O)N1CCN(c2ccccc2F)CC1,-35,3,-4,1,1,-2
COc1cc(C2c3c([nH]c(=O)[nH]c3=O)Nc3ccc4ccccc4c32)cc(OC)c1OC (stereo not drawn),-22,-2,-2,77*,-5,22
COc1ccc(/C=C2\C(=O)c3ccccc3OC2c2ccccc2)cc1 (stereo not drawn),-8,-3,-2,-11,-4,0
Cc1cc2ncn(/N=C/c3ccc([N+](=O)[O-])s3)c2cc1C,-3,-3,-3,14,27,59*
C[C@@H]1CCC[C@]2(O[C@H](CCO)C[C@H](O)[C@H]2O)O1,.,.,.,4,16,.
O=C(CSc1nnc(-c2ccc(C(F)(F)F)cn2)o1)Nc1cccc(Cl)c1,-8,-2,-5,-9,-14,.
CC(=O)N(C1=C(Cl)C(=O)c2ccccc2C1=O)C1CCCCC1,-1,-2,0,71*,17,66*
COc1cc(Br)c(Br)c(Br)c1N,3,-1,-3,-1,-6,-1
CCOc1cc(-c2nc(-c3ccc(C)nc3OC)no2)cc(OCC)c1OCC,-14,-3,-3,10,.,27*
CCOC(=O)c1cc(-c2ccc(N3CCOCC3)cc2)nn1-c1ccccc1C(=O)O,-29,22*,1,36,-12,14
CNC(=O)c1cn(-c2ccccc2)c(=O)c2ccccc12,0,6.1*,-2,-14,-16,-1
OC1(c2cccs2)CN(c2ccc(Br)cc2)C2=[N+]1CCCS2 (stereo not drawn),2,-2,-1,0,-1,7
Cc1cc(C)c2c(=O)n(CC(=O)NCCCN3CCOCC3)sc2n1,-1,-3,-4,2,353*,.
CC(C)(CNC(=O)c1ccc(-c2cccc(C(F)(F)F)c2)o1)N1CCOCC1,.,.,.,.,114,.
O=C(N/N=C/c1ccc2c(c1)OCO2)c1ccc2c(c1)OCCO2,-9,-3,-3,23,0,27
Cc1cc(N2CC(C(=O)Nc3nccs3)CC2=O)ccc1C(C)C (stereo not drawn),-49,-1,-3,4,4,8
O=C(c1ccccn1)N1N=C2/C(=C/c3ccccc3)CCCC2C1c1ccccc1 (stereo not drawn),-21,-1,3,12,400*,18
CCS(=O)(=O)N1Cc2ccccc2CC1C(=O)N(C)CC(=O)Nc1ccc(OC)cc1 (stereo not drawn),.,.,.,.,-6,.
COc1ccc(CC2S/C(=N/N=C/c3ccccc3O)NC2=O)cc1 (stereo not drawn),-2,-3,-6,58*,29,.
COc1cccc(C(=O)NCc2ccc3c(c2)OCO3)c1OC,-9,-2,0,5,-6,18
